pKd: −log10 of the molar value.
What was measured:
[1] = system: PHF20L1 expression in MDA-MB-231 cells; experiment: Western blotting of PHF20L1 in cells exposed to CoCl2; type: cell-based, human; details: MDA-MB-231 cells exposed to CoCl2
In short: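 MDA-MB-231 cells, grown in L-15 medium with 10% FBS at 37°C without CO2, treated with CoCl2 as hypoxia mimic; lysates immunoblotted for PHF20L1 and for HIF1α as hypoxia marker.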

PHF20L1 TUDOR domain = experiment: ITC

Row | Compound | induction of PHF20L1 protein by hypoxia activator [1] | pKd (PHF20L1 TUDOR domain)
1 | [Cl][Co][Cl] [CoCl2, cobalt chloride] | PHF20L1 was indeed induced | –
2 | H3K27me2 peptide (ITC) | – | 4.13

— article PMC7159910 (Science Advances, 2020)
